Only some compounds are listed: those with a hit (about 2.8% of all), similar ones and a draw of the others.
EP2 modulator – EP2 receptor modulators, cAMP readout, primary screen, cell-based, HTRF cAMP, PGE2 stimulation. Prostaglandin E2 receptor EP2 subtype (Homo sapiens), P43116. EP2-expressing cells, cAMP HTRF FRET, PGE2 co-stimulation. induction, % at 25 µM. 260,000 tested, 0.83% active;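 active means compounds whose cAMP rise, as percent of the full-agonist control response, exceeds 60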;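 further: rat C6 glioma line stably carrying human EP2 under a CMV promoter; the protocol text gives 20 µM as final concentration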
PGE2 EP2 inh – human EP2 receptor antagonists, primary screen, TR-FRET cAMP, C6 glioma cells. C6 glioma cells expressing human EP2; cells stimulated with saturating PGE2. Prostaglandin E2 receptor EP2 subtype (Homo sapiens), P43116. AID 1422, 2008. 260,000 tested, 0.52% active. inhibition, % at 25 µM;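 active means percent inhibition above 40 after rounding to a whole number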;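 further: rat C6 glioma host cells with rolipram phosphodiesterase inhibitor present; the protocol text gives 20 µM as final concentration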
NPY-Y1 PAM-ag – NPY-Y1 receptor potentiators or agonists, primary screen, cell-based; NPY-Y1 expressing cells, potentiator/agonist activation; activation, % at 3.6 µM; 220,000 tested, 0.37% active; in the data active means activation above about 33%, passing the limit was not always enough;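 further: cells stimulated with NPY at EC10 then isoproterenol at EC100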
Target sequence (P25929 whole entry, looked up): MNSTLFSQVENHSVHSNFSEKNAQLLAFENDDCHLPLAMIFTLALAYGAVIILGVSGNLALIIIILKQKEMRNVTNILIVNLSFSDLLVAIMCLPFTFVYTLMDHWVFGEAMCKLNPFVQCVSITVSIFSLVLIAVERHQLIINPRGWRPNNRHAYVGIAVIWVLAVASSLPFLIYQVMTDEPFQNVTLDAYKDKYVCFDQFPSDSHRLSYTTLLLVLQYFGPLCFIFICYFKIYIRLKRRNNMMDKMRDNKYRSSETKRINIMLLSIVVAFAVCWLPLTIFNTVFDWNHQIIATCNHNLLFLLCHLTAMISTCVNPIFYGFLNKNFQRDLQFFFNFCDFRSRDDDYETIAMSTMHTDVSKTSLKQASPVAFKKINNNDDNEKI
NPY-Y1 antag – NPY-Y1 receptor antagonists, primary screen, cell-based | Neuropeptide Y receptor type 1 (Homo sapiens), P25929 | HEK293-CNG Y1 cells, membrane potential fluorescence; NPY at EC95, then isoproterenol | inhibition, % at 3.6 µM | 200,000 tested, 1% active | AID 1040, 2008;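 active means inhibition above the campaign mean inhibition of all tested compounds plus 3 SD, cut at about 20% in these data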
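Material: HEK293 Y1/CNG channel cell line | Also added: NPY (25 nM), isoproterenol (1 µM), Ro 20-1724 (25 µM) | Compound: One concentration, 3.6 µM, in 0.4% DMSO | Schedule: 3 h dye uptake, 1 h room-temperature compound, 45 min post-isoproterenol | Signal: Membrane-potential fluorescent dye readout | Read-out: % inhibition of NPY effect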
NPY-Y2 antag – NPY-Y2 receptor antagonists, primary screen, cell-based. inhibition, % at 2.7 µM. NPY-Y2 expressing cells, antagonist mode. AID 793, 2007. 140,000 tested, 0.99% active. Neuropeptide Y receptor type 2 (Homo sapiens), P49146; in the data active means inhibition above about 17%
NPY2 pot ag – NPY-Y2 potentiators or agonists, primary screen, cell-based | Neuropeptide Y receptor type 2 (Homo sapiens), P49146 | cells expressing NPY-Y2, potentiator/agonist read-out | activation, % at 3.6 µM | 220,000 tested, 0.45% active | AID 1359, 2008; in the data active means activation above about 27%;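 further: cells stimulated with NPY near EC25 plus isoproterenol at EC100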
EP2 confirm – cAMP induction in EP2, EP4, beta2-AR and parental cells, confirmation, counter-screen for EP2 modulator project, cell-based, five parallel assays, C6 glioma, HEK293; 1,300 tested, 47% active; cAMP HTRF induction; plus low (about EC15) PGE2 agonist; calls only at 20 µM (by protocol); shares compounds with EP2 modulator;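 active means cAMP induction above 50% in the main assay while under 30% in all four parallel counter assays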;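 further: rat C6 glioma cells stably expressing human EP2 receptor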
Hits are given with their value; n = inactive; x = not tested or not shown; + = active, no number.

SMILES	EP2 modulator	PGE2 EP2 inh	NPY-Y1 PAM-ag	NPY-Y1 antag	NPY-Y2 antag	NPY2 pot ag	EP2 confirm
c1ccc(-c2noc(-c3cccc4ccccc34)n2)cc1	69	n	n	n	n	n	n
CCCOc1c(CN2CCC(NC(C)=O)(c3ccc(F)cc3)CC2)cccc1OC	n	n	x	x	x	x	x
COc1ccc(C(=O)COC(=O)C(CCSC)NS(=O)(=O)c2ccc(Cl)cc2)cc1 (centres undefined)	70	n	n	n	n	n	n
Cc1ccc(-c2csc3nc4c5ccccc5c(NCCCN5CCOCC5)nn4c(=O)c23)cc1	n	n	n	n	x	n	x
O=c1[nH]c2cc3c(cc2cc1C(c1nnnn1CC1CCCO1)N1CCc2ccccc2C1)OCO3 (centres undefined)	n	n	x	x	x	x	x
Cc1ccc(-n2cc(-c3ccccc3)c3c(N4CCOCC4)ncnc32)cc1	69	n	n	n	x	n	n
CC(=O)NC1(c2ccc(F)cc2)CCN(Cc2cc(Cl)c3c(c2)OCO3)CC1	n	n	x	x	x	x	x
C=CCSc1nccc(-c2cc(Cl)sc2Cl)n1	67	n	n	n	n	n	n
Cc1ccc(CSc2ncnc3c2cnn3Cc2ccccc2)cc1C	66	n	n	n	n	n	n
CCOC(=O)c1c(CSc2ccccc2)n(C)c2cc(Br)c(O)c(CN(C)C)c12	n	n	n	x	x	n	x
CCC1CN(C)C2Cc3c([nH]c4ccccc34)C(=O)CC1C2C(=O)OC (centres undefined)	n	n	n	x	x	n	x
Cc1ccc(C2CC(c3cccs3)=NN2C(=O)c2ccc(Br)o2)cc1 (centres undefined)	n	n	n	n	n	n	n
O=C(Nc1ccccc1)/C(=C/c1ccccc1)c1ccccc1	78	n	n	n	n	n	+
Cn1c(CNc2ccc(F)cc2)nnc1SCC(=O)NNC(=O)Cc1ccccc1	n	n	n	n	x	n	n
COc1ccc(Br)cc1/C(C)=N/NC1=NCCN1	n	n	n	n	n	n	x
CC(C)OCCCNC(=O)C1CCN(S(=O)(=O)c2ccc(Cl)cc2)CC1	n	n	x	x	x	x	x
O=C(NCC1CCCO1)c1ccc(NC(=O)C2CC=CCC2C(=O)O)cc1 (centres undefined)	n	n	n	n	n	n	x
CCCCCCC/C=C\CCCCCCCCC(=O)O	94	n	x	x	x	x	+
Cc1cc(C)c2c(n1)sc1c(=O)n(Cc3ccccc3Cl)nnc12	67	x	n	n	n	n	n
N#CCSc1nc2ccccc2c(=O)n1C1CCCCC1	71	n	n	21	x	n	+
c1ccc(-c2ccccc2-c2nc(-c3cccnc3)no2)cc1	72	n	n	n	n	n	+
CCCn1cnc2sc(C(N)=O)c(C)c2c1=O	n	n	n	n	n	n	x
CCn1nc(NS(=O)(=O)c2ccc3c(c2)NC(=O)CO3)cc1C	n	n	x	x	x	x	x
O=C(COc1cccc2ccccc12)N1c2ccccc2CCc2ccccc21	66	n	n	n	n	n	+
COCCCn1c(SCC(=O)Nc2ccc(C)cc2C)nnc1-c1ccoc1C	n	n	x	x	x	x	x
SMILES	EP2 modulator	PGE2 EP2 inh	NPY-Y1 PAM-ag	NPY-Y1 antag	NPY-Y2 antag	NPY2 pot ag	EP2 confirm
Cc1cccc(OCc2nc(C#N)c(N3CCCC3)o2)c1	n	n	n	x	x	n	x
Cc1cccc(Cn2c(=O)n(Cc3ccco3)c(=O)c3ccccc32)c1	76	n	n	n	n	n	n
CC(C)(C)C(=O)Nc1ccc(NC(=O)c2ccccc2)nc1	n	n	x	x	x	x	x
Cc1ccccc1NC(=O)/C(=C/c1ccccc1)c1ccccc1	67	n	n	21	18	n	+
Cc1ccc(-c2nc3ccccc3nc2Cl)cc1	65	n	n	n	x	n	n
CC(C)N(CCNC(=O)c1oc(=O)c2ccccc2c1-c1ccccc1)Cc1ccco1	69	n	n	n	x	n	n
CC(=O)O[C@H]1C[C@@H](OC(C)=O)C(C)(C)C2C[C@@H](OC(C)=O)[C@]3(C)C([C@H](OC(C)=O)C[C@@]4(C)[C@H](c5ccoc5)OC(=O)[C@H]5O[C@]543)[C@]21C (some centres undefined)	70	n	x	x	x	x	+
N#CC1=C(N)Oc2nc[nH]c(=O)c2C1c1ccc(Cl)cc1 (centres undefined)	n	n	x	x	x	x	x
CCCOP(=O)(OCCC)C(Nc1cccc(C(F)(F)F)c1)c1ccc(C)cc1 (centres undefined)	68	n	n	n	n	n	n
CC(C)(C)C1CCc2onc(C(=O)Nc3cccnc3)c2C1 (centres undefined)	n	n	n	n	n	n	n
CCOCCCNC(=O)CSc1ccc(-c2ccccc2)nn1	n	n	x	x	x	x	x
N#Cc1c(-c2ccco2)nc(SCC(=O)Nc2cccc(Cl)c2)[nH]c1=O	64	n	n	n	n	n	n
c1ccc(CNc2nc(N3CCN(Cc4ccccc4)CC3)nc3ccccc23)cc1	n	n	n	x	x	n	x
CCC[n+]1cccc2c3ccccc3ccc21	n	n	x	x	x	x	x
CC(C)NC[C@@H](O)COc1ccc(CC(N)=O)cc1	n	n	x	x	x	x	x
COc1ccc(C)cc1NC(=O)COC(=O)c1c(C)noc1C	n	n	n	n	n	n	x
CCOc1ccc(OCC)c(NC(=O)CN2CCN(c3cccc(C)c3)CC2)c1	73	x	n	n	n	n	+
COc1ccc(CCNC(=O)C2CCCN(c3nc4ccccc4n3C)C2)cc1 (centres undefined)	n	n	x	x	x	x	x
COc1cnc(SCc2c(Cl)cccc2Cl)nc1Cl	74	n	n	n	n	n	+
O=C(CSc1nnc2n(Cc3ccccc3)c3ccccc3n12)N1CCCc2ccccc21	n	n	x	x	x	x	x
CC(C)Cc1nc(SCc2cccnc2)c2c(=O)n(C)c(=O)n(C)c2n1	63	n	n	n	x	n	n
Cc1ccc(C)c(N=C2CCCN2Cc2ccccc2)c1C#N	78	n	n	n	n	n	+
CCNc1nc(NCC)nc(SCCOc2ccc(C)cc2)n1	82	n	n	n	n	n	+
CC(C)NC(=O)NC(=O)CSc1nnc(COc2ccccc2F)n1C(C)C1CC2CCC1C2 (centres undefined)	n	n	n	n	n	n	n
COCc1cc(C)nc2sc3c(=O)n(Cc4ccco4)nnc3c12	n	n	n	n	n	n	x
CCC(C)NC(=O)CSc1nc2ccccc2[nH]1 (centres undefined)	n	n	x	x	x	x	x

Screens deposited in PubChem BioAssay by several laboratories.
